Rows were chosen to be rich in hits. Some 1.5% of all compounds tested hit in one or more screens of this group.
CCR6 antag – antagonists of human CCR6 receptor; hit rate 0.49% among 340,000; AID 493098; CHO-K1 CCR6 PathHunter beta-arrestin, luminescence, CCL20-stimulated; inhibition, % at 20 µM;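 active means compounds whose inhibition of the agonist-driven luminescence signal at 20 µM reaches about 50%, limit read from the data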;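 further: cells stimulated with CCL20 at 14 nM final; plate controls were DMSO with CCL20 for no effect and DMSO without agonist for full effect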
APJ antagonist – blocks the human apelin receptor APJ. P35414. hit rate 0.32% among 330,000. inhibition, % at 20 µM. CHO-K1 APJ beta-arrestin complementation, luminescence;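 active means inhibition above about 40% at 20 µM, limit read from the data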;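 further: cells challenged with 10 nM apelin-13 agonist together with compound; plate controls were apelin-13 plus DMSO wells for no effect and DMSO wells lacking apelin-13 for full effect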
Target sequence (P35414 whole entry, looked up): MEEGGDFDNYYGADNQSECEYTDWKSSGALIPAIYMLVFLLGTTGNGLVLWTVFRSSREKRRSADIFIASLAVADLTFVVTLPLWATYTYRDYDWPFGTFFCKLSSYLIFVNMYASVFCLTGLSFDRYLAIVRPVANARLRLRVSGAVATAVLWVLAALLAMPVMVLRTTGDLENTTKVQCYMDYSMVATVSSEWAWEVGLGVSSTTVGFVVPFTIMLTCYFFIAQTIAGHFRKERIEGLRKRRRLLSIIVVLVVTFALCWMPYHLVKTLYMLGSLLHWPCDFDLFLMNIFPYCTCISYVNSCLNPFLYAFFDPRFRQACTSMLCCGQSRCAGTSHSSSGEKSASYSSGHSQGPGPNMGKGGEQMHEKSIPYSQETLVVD
CXCR6 inh – CXCR6 (human) receptor inhibition; AID 602244; hit rate 0.36% among 360,000; CHO-K1 PathHunter CXCR6 beta-arrestin, luminescence; O00574; inhibition, % at 20 µM; in the data active means inhibition above about 34%, passing the limit was not always enough;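 further: antagonist mode with CXCL16 agonist at 10 nM final; 0% = 10 nM CXCL16 with DMSO and 100% = unstimulated wells without agonist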
APJ agonist – APJ receptor agonism; P35414; CHO-K1 APJ PathHunter beta-arrestin, luminescence; 0% DMSO wells, 100% apelin; activation, % at 20 µM; hit rate 0.11% among 330,000; AID 2520;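 active means activation more than six SD over the plate average, tested at 20 µM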;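 further: 0% = DMSO alone and 100% = apelin-13 at 10 nM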
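Material: CHO-K1 APJ beta-arrestin complementation cell line; Input: cell density 1000 per well; Incubation: compound stimulation 90 min at 25 °C, detection 60 min; Signal: luminescence from split beta-galactosidase complementation, Galacton Star/Emerald II substrate; Controls: DMSO-only wells as negative, 10 nM Apelin-13 as positive control.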
EBI2 block – EBI2 (human) antagonism. P32249. EBI2 beta-arrestin recruitment, luminescence, 7a,25-OHC stimulated. inhibition, % at 5 µM. hit rate 0.81% among 360,000. AID 651636; in the data active means inhibition above about 38%;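 further: enzyme fragment complementation signal reports receptor beta-arrestin coupling in cells; 0% = agonist plus DMSO wells and 100% = wells without agonist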
Target sequence (P32249 whole entry, looked up, the tested form may be a part): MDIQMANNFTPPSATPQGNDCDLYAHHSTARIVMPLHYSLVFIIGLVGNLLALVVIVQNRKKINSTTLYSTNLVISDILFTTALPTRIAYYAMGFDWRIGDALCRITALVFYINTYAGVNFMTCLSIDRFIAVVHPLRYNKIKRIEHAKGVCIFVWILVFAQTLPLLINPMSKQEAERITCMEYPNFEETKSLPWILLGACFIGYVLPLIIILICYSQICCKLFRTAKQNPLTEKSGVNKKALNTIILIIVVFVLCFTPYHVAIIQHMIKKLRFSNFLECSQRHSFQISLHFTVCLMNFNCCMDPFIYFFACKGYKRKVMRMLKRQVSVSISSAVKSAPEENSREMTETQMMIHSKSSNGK
The depositor's hits bear a star; · = no result given.

SMILES | CCR6 antag | APJ antagonist | CXCR6 inh | APJ agonist | EBI2 block
COC(=O)c1cc(=O)n(Cc2ccc3c(c2)OCO3)c(=Nc2ccc(F)c(Cl)c2)s1 | 14.7 | 16.3 | -0.2 | -3.1 | 63.9*
Cc1cccc(CC(=O)N2CCC(N3CCC(C(=O)N4CCOCC4)CC3)CC2)c1 | -14.8 | -1.8 | -2.4 | -1.7 | -10.9
CC1(C)OC(=O)N(NCc2ccccc2)C1(C)O (centres undefined) | 4.2 | -26.1 | 2.8 | -2.2 | -5.9
CCCN(CCC)CCNS(=O)(=O)c1ccc2c(c1)oc(=O)n2C | 118.8* | 2.9 | -3.7 | -0.9 | -0.3
CC(=O)Nc1ccc(NC(=O)c2nc(S(=O)(=O)Cc3cccc(C)c3)ncc2Cl)cc1 | 58.1* | 0.8 | 46.6* | 9.5 | 12.2
O=C1/C(=C\c2cccc([N+](=O)[O-])c2O)SC(=S)N1Cc1ccccc1 | 64.3* | · | 45.8* | · | 7.5
Cc1c(C(=O)NCc2ccc([N+](=O)[O-])cc2)sc(=O)n1Cc1ccc2c(c1)OCO2 | · | · | 4.2 | · | -2.1
COc1ccc(C(=O)NC(=S)Nc2ccccc2N2CCCCC2)cc1[N+](=O)[O-] | 71.8* | 8.4 | 23.5 | 4.1 | 27.7
O=C(COC(=O)c1cc(Cl)ccc1O)Nc1cc(C(F)(F)F)ccc1N1CCOCC1 | 9.3 | 0.3 | -5.3 | -4.4 | 8.5
O=c1[nH]c2c(cnn2-c2ccc(Cl)cc2)c(=O)n1-c1cccc(Cl)c1 | -6.3 | -0.1 | 7.6 | 0.8 | -0.2
COc1ccc(N2CCN(Cc3nc4cc(Cl)ccc4c(=O)[nH]3)CC2)cc1 | -4.8 | 6.7 | 6.5 | -3.6 | -13.6
CC(C)c1ccc(NC(=S)Nc2ccc3[nH]c(=O)[nH]c3c2)cc1 | 13.0 | -3.9 | 7.5 | 0.3 | 27.3
Cc1c(CC(=O)O)c(=O)oc2c(C)c(OCc3ccc(F)cc3Cl)ccc12 | 4.7 | 11.3 | -3.3 | -3.1 | 7.9
COc1ccc(-n2ncc3c2CC(C)(C)CC3NC(=O)c2c(C)cc(=O)oc2C)cc1 (centres undefined) | 16.1 | 1.7 | 8.8 | -1.9 | 3.0
Cc1nn(Cc2c(F)c(F)c(F)c(F)c2F)c(C)c1NC(=O)c1ccc(COc2cc(Cl)ccc2Cl)cc1 | -11.6 | 3.9 | 0.4 | -3.5 | 51.0*
COc1ccc(CCNC(=O)c2cc(-c3ccccc3)c(N3CCOCC3)s2)cc1OC | 0.5 | -1.2 | 4.0 | 1.1 | 14.9
C#Cc1ccc([C@H]2C=C(C(=O)N3CCN(Cc4ccccc4)CC3)O[C@@H](OCC)[C@@H]2CCCO)cc1 | 12.9 | 0.3 | 10.4 | -4.3 | 56.3*
CC(=O)N1CCn2c3c(c(=O)c4cc(C)ccc42)CCC31 (centres undefined) | 27.1 | 40.4* | 12.0 | -10.7 | 6.9
O=C(CSc1nc(-c2ccc(F)cc2)nc2c1Cc1ccccc1O2)Nc1cccc(C(=O)O)c1 | 51.9* | · | 2.6 | · | -2.9
Cc1nnc(SC(C)C#N)n1-c1ccccc1 (centres undefined) | 0.9 | 3.8 | 7.2 | -2.7 | -7.2
O=C(COC(=O)c1cc(S(=O)(=O)N2CCOCC2)ccc1F)NCc1ccco1 | 26.6 | -0.7 | -5.2 | 1.6 | -7.1
CCOC(=O)/C(C#N)=C/c1c(Oc2cccc(C)c2)nc2ccccn2c1=O | 5.0 | -5.0 | 5.8 | 0.4 | 35.5
Cc1cccc(N(C(=O)c2csnn2)C(C(=O)NCc2ccccc2)c2cccs2)c1 (centres undefined) | 5.6 | -2.1 | 3.7 | 1.0 | 2.0
Cc1ccc(Cl)c2c1=NC(=O)C=2c1[nH]c(=S)[nH]c1O | 45.0 | 41.0* | 16.6 | -7.7 | -5.5
COc1cc(/C=C2\COC/C(=C\c3ccc(O)c(OC)c3)C2=O)ccc1O | 56.0* | 44.2* | 40.7* | -9.2 | 15.2
SMILES | CCR6 antag | APJ antagonist | CXCR6 inh | APJ agonist | EBI2 block
CCOC(=O)c1c(S(=O)(=O)N2CCN(c3ccc(F)cc3)CC2)c(C)n(C)c1C | 10.5 | -3.4 | 0.8 | -0.4 | 10.9
Cc1cc(Br)ccc1-n1[nH]c(C)c(C=Nc2cccc3nsnc23)c1=O | 51.9* | -22.2 | 32.9 | -4.4 | 14.8
Oc1c(Cl)cc(Cl)c2cccnc12 | 62.9* | · | 49.4* | · | 10.9
CCc1n[nH]c(=S)n1/N=C/c1cc(OC)cc([N+](=O)[O-])c1O | 62.4* | 41.5* | 39.9 | -5.8 | -3.2
CCC(CC)C(=O)N(C)c1c(C)nc2c(OCc3ccccc3C)cccn12 | · | · | 1.3 | · | -1.2
CCSc1ccc(-c2nn(-c3ccccc3)cc2/C=C(/C#N)C(=O)NC)cc1 | 4.3 | · | -4.3 | · | -4.9
O=C(CC1C=Cc2ccccc2N1C(=O)c1ccccc1)c1ccccc1 (centres undefined) | 27.5 | 7.9 | 5.7 | 0.8 | -9.8
Cc1ccc2cccc(OCC(=O)Nc3ccc4c(c3)OCO4)c2n1 | 0.8 | 9.9 | 7.4 | -0.4 | -2.2
COc1cc(/C=C2\SC(=O)N(Cc3ccc(F)cc3)C2=O)cc([N+](=O)[O-])c1O | 50.2* | 26.7 | 30.4 | -8.7 | 19.0
COc1cccc(-c2csc(N3CCN(C(=O)Nc4ccc(F)cc4)CC3)n2)c1 | 17.4 | 0.8 | -13.4 | 0.1 | 7.3
Cc1nn(-c2ccccc2)c(C)c1C(=O)OC(C)C(=O)Nc1ccc(C(N)=O)cc1 (centres undefined) | 4.6 | 2.1 | 1.3 | -3.3 | 0.8
Cc1ccc(OCCCN2C(=O)C(=O)c3cccc(C)c32)cc1 | 57.4* | 38.3 | 19.1 | -9.9 | 8.2
COc1ccccc1CC(=O)OC(C)C(=O)Nc1ccc(S(=O)(=O)N2CCCCC2)cc1 (centres undefined) | 4.6 | -57.6 | -5.1 | -2.0 | -0.7
FC(F)(F)c1nnc(-c2ccccc2)nc1Oc1ccc(Cl)cc1Cl | 55.9* | 8.1 | 29.2 | -3.7 | -7.9
CCOc1ccccc1-c1c2cc(O)c(=O)cc-2oc2cc(O)c(O)cc12 | 56.0* | · | 27.2 | · | -1.0
CC(C)N1C(=O)/C(=C/c2nc3ccccc3c(=O)n2-c2ccccc2)c2ccccc21 | 11.2 | 30.6 | 13.3 | -1.2 | 56.0*
N#C/C(=C(\O)Cc1ccccc1)c1nc2ccccc2[nH]1 | 17.2 | 10.3 | 8.2 | -5.9 | -1.2
O=C1C=CC(=O)N1c1ccc(O)cc1 | 80.7* | -2.8 | 14.3 | -4.6 | 7.5
O=C(O)[C@H](Cc1ccccc1)NC(=O)N1CCN(c2ccc(F)cc2)CC1 | -2.0 | -12.7 | -4.6 | -3.4 | -1.9
O=C(Cn1ccc2ccccc2c1=O)Nc1ccc2c(c1)OCO2 | 69.1* | -4.8 | -6.2 | -5.2 | -8.2
CCOC(=O)C(=Cc1ccc(OCc2ccc([N+](=O)[O-])cc2)c(OC)c1)C(=O)OCC | 9.3 | -2.1 | 8.7 | -1.8 | 54.0*
O=C(CN1C(=O)/C(=C\c2ccccc2Br)Oc2ccccc21)NCCCN1CCOCC1 | 68.2* | 16.9 | 1.1 | -3.8 | 3.8
O=C(O)c1cccc2c1/C(=N/Nc1ccc([N+](=O)[O-])cc1[N+](=O)[O-])c1ccccc1-2 | 52.6* | 14.8 | 23.9 | -4.7 | 19.2
O=C(c1ccc2ncsc2c1)N1CCN(c2nc3ccccc3s2)CC1 | 7.6 | 13.9 | -7.9 | 0.7 | 6.0
O=C1/C(=C\c2ccc(O)cc2)SC(=S)N1Cc1ccccc1 | 51.3* | 20.1 | 17.2 | -7.8 | 16.6
CCN(C(=O)CSc1ccc2ccccc2n1)C1CCCCC1 | 27.4 | -2.8 | 4.0 | -7.8 | 14.8
Cc1c(NC(=O)C(C)OC(=O)/C=C/c2ccc3c(c2)OCO3)c(=O)n(-c2ccccc2)n1C (centres undefined) | 4.5 | 17.4 | -5.9 | -3.0 | 3.0
